Assay results pooled from the literature.
≈ marks a conversion by molar mass, not a printed value.

SMILES	tested on	test	system	conditions	endpoint	result
O=C(Cn1ccnc1[N+](=O)[O-])NCc1ccccc1	Trypanosoma cruzi	parasite growth	–	72 h, epimastigote	IC50	1.57 µg/mL
COc1ccc(NC(=O)NCc2cn(Cc3ccc(C)cc3)nn2)cc1	Huh-7	cell growth or viability, CCK-8	–	72 h	IC50	> 50 µM
COc1ccc(Nc2cnnc3ccc(-c4ccc(N5CCN(C)CC5)cc4)cc23)nc1	Trypanosoma cruzi	parasite growth	C2C12	intracellular, amastigote	EC50	1.7 µM
O=C(NCc1cn(Cc2ccc(Br)cc2)nn1)Nc1ccccc1Br	Huh-7	cell growth or viability, CCK-8	–	50 µM, 72 h	viability	72.9%
COc1ccc(NC(=O)Nc2cccc(-c3cn(Cc4cccc(Cl)c4)nn3)c2)cc1	Huh-7	cell growth or viability, CCK-8	–	50 µM, 48 h	viability	65.5%
COc1ccc(Nc2cnnc3ccc(-c4ccc(N5CCN(C)CC5)cc4)cc23)cc1Cl	Trypanosoma cruzi	parasite growth	C2C12	intracellular, amastigote	EC50	2.4 µM
O=C(Nc1cccc(-c2cn(Cc3ccc(Cl)cc3)nn2)c1)Nc1ccccc1Br	Huh-7	cell growth or viability, CCK-8	–	50 µM, 48 h	viability	53.1%
COc1ccc(NC(=O)Nc2cccc(-c3cn(Cc4ccc(Cl)cc4)nn3)c2)cc1	Huh-7	cell growth or viability, CCK-8	–	72 h	IC50	15.5 µM
COc1ccc(Nc2cnnc3ccc(-c4cnc(N5CCN(C)CC5)nc4)cc23)cc1Cl	Trypanosoma cruzi	parasite growth	C2C12	intracellular, amastigote	EC50	5.7 µM
Cc1ccccc1Cn1cc(-c2cccc(NC(=O)Nc3ccc(F)cc3)c2)nn1	Huh-7	cell growth or viability, CCK-8	–	50 µM, 72 h	viability	12.5%
O=C(NCc1cn(Cc2ccc(Br)cc2)nn1)Nc1ccc(Cl)cc1	Huh-7	cell growth or viability, CCK-8	–	50 µM, 48 h	viability	88.2%
Cc1ccc(Nc2cnnc3cc(-c4cnc(N5CCCN(C)CC5)nc4)ccc23)cn1	Trypanosoma cruzi	parasite growth	C2C12	intracellular, amastigote	EC50	> 10 µM
O=C(Nc1ccc(Cl)cc1)Nc1cccc(-c2cn(Cc3ccc(Cl)cc3)nn2)c1	Huh-7	cell growth or viability, CCK-8	–	50 µM, 72 h	viability	15.6%
Cc1ccc(Nc2cnnc3ccc(-c4ccc(N5CCCN(C)CC5)cc4)cc23)cn1	Trypanosoma cruzi	parasite growth	C2C12	intracellular, amastigote	EC50	6.1 µM
O=C(NCc1cn(Cc2cccc(Cl)c2)nn1)Nc1ccc(Cl)cc1	Huh-7	cell growth or viability, CCK-8	–	50 µM, 72 h	viability	82.2%
Cc1ccc(C(C)C)c(OC2=C(Cl)C(=O)c3ccccc3C2=O)c1	Alternaria alternata	microbial growth, broth dilution	–	–	MIC	12 µg/mL (≈ 35.2 µM)
COc1ccc(NC(=O)NCc2cn(Cc3ccc(Br)cc3)nn2)cc1	Huh-7	cell growth or viability, CCK-8	–	50 µM, 48 h	viability	87.2%
Cc1ccc(Nc2cnnc3cc(-c4ccc(N5CCN(C)CC5)cc4)ccc23)cn1	Trypanosoma cruzi	parasite growth	C2C12	intracellular, amastigote	EC50	1.3 µM
COc1ccc(NC(=O)Nc2ccc(-c3cn(Cc4cccc(Cl)c4)nn3)cc2)cc1	Huh-7	cell growth or viability, CCK-8	–	72 h	IC50	> 50 µM
O=C(Nc1ccc(-c2cn(Cc3ccc(Cl)cc3)nn2)cc1)Nc1ccccc1Br	Huh-7	cell growth or viability, CCK-8	–	50 µM, 72 h	viability	87.2%
COc1ccc(NC(=O)Nc2ccc(-c3cn(Cc4ccc(Br)cc4)nn3)cc2)cc1	Huh-7	cell growth or viability, CCK-8	–	50 µM, 72 h	viability	91.2%
O=C(Nc1cccc(-c2cn(Cc3ccc(Br)cc3)nn2)c1)Nc1ccccc1Br	Huh-7	cell growth or viability, CCK-8	–	50 µM, 72 h	viability	10.8%
CN1CCN(c2ccc(-c3ccc4c(Nc5ncccn5)cnnc4c3)cc2)CC1	Trypanosoma cruzi	parasite growth	C2C12	intracellular, amastigote	EC50	2.6 µM
